The values below come from ChEMBL document CHEMBL3272210, “Effect of the solvent-dependent conformational system of hydroxyureas on predicted vs. observed log P” (J Med Chem, 1977).

A short description of data set [1]: Octanol-water partition coefficient, log P of the compound after 72 hrs. It counts as physicochemical. The gist of the method:
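Known amounts (100 mg, 500 mg, 1.0 g) are shaken in equal volumes of 1-octanol and water pH 7.4 for 72 h, the optimal time. The aqueous layer is lyophilized, and the recovered compound is weighed and purity-checked. Values were cross-checked by colorimetry or UV for some compounds.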

Data set [2] is filed under the species Rattus norvegicus. As to the kind of experiment: Inhibition of rat hepatoma ribonucleotide reductase using ATP. The gist of the method:
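Partially purified rat Novikoff ascites hepatoma reductase (~0.2 mg) in pH 7 phosphate (8.3 mM) with 2.1 mM ATP, 4.2 mM MgAc2, Fe2+ (0.04 mM), 6.3 mM DTT, 1.0 μM rat thioredoxin and 0.17 mM 32P-CDP. Aqueous inhibitor is present before enzyme is added on ice, then 37 °C for 30 min. Perchloric acid stop, Dowex-50 product separation. Four concentrations, duplicate trials, ID50 by graphing/extrapolation.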

Data set [3] is filed under the species Rattus norvegicus. Kind of data set: Inhibition of rat hepatoma ribonucleotide reductase using ATP and Me2SO solvent. An outline of the steps:
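Rat Novikoff ascites hepatoma reductase, partially purified, assayed in 8.3 mM phosphate pH 7, 2.1 mM ATP, 4.2 mM MgAc2, 0.04 mM ferrous ammonium sulfate, 6.3 mM DTT, 1.0 μM thioredoxin, 0.17 mM 32P-CDP. Inhibitor is predissolved in DMSO and diluted to 1% DMSO final, then added on ice before enzyme, followed by 30 min at 37 °C. Dowex-50 readout. ID50 extrapolated from four concentrations tested in duplicate.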

The species entered for data set [4] is Rattus norvegicus. Kind of data set: Inhibition of rat hepatoma ribonucleotide reductase using ATP and Me2SO solvent relative to hydroxyurea.
The species entered for data set [5] is Rattus norvegicus. Kind of data set: Inhibition of rat hepatoma ribonucleotide reductase using ATP relative to hydroxyurea. An outline of the steps: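 Same 32P-CDP reduction assay, 30 min, 37 °C, ATP 2.1 mM, aqueous inhibitor. Each determination includes hydroxyurea as positive control. ID50 (four levels, two trials each) is divided relative to that run's hydroxyurea ID50, and ratios are averaged across determinations.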

The next data set relates to L1210. Kind of data set: Antitumor activity against mouse L1210 cells xenografted in host assessed as growth inhibition treated ip for 9 days. It counts as functional.

For orientation: logP means a log measure of how a compound divides between an organic and an aqueous phase. High values mean a more lipophilic compound, low ones a more hydrophilic compound. For the compound `O=C(NO)Nc1ccc(Cl)cc1`, in data set [1], the log partition coefficient (logP) at 72 h was determined as 1.39.
One may read the T/C as the result in the treated group divided by that in the control group, in per cent. On to `CCCNC(=O)NO`, for which the logP at 72 h in data set [1] is 0.22. Besides, the ID50 in the data set filed under Rattus norvegicus [2] and in the data set listed under Rattus norvegicus [3] was 340 µM throughout. Moreover, the Ratio in the data set listed under Rattus norvegicus [4] and in the data set listed under Rattus norvegicus [5] was 3.8 throughout. Moreover, the T/C in the data set on L1210 is given as 146%.
For the compound `CC(C)(C)NC(=O)NO`, the log partition coefficient (logP) at 72 h in data set [1] stood at 0.5. For the same compound, in the data set listed under Rattus norvegicus [3], the ID50 was 400 µM. Moreover, the Ratio in the data set listed under Rattus norvegicus [5] came to 9.5.
Turning to `NC(=O)NO` [HYDROXYUREA], the log partition coefficient (logP) at 72 h in data set [1] is -1.27. The ID50 in the data set listed under Rattus norvegicus [2] was determined as 110 µM. The Ratio in the data set filed under Rattus norvegicus [5] turned out to be 1. For the same compound, the T/C with L1210 stood at 291%.
On to `O=C(NO)Nc1ccccc1`, for which the logP at 72 h in data set [1] turned out to be 0.41.
With `CC(C)NC(=O)NO`, the logP at 72 h in data set [1] worked out at 0.2. The ID50 in the data set filed under Rattus norvegicus [2] turned out to be 800 µM. Besides, the Ratio in the data set filed under Rattus norvegicus [5] turned out to be 19. The T/C in the data set with L1210 was under 125%.
For `CN(O)C(N)=O` the same measures were -0.46, 100 µM, 0.9 and 162%.
For `CCN(O)C(N)=O`, the log partition coefficient (logP) at 72 h in data set [1] was -0.1. Further, in the data set filed under Rattus norvegicus [2], the ID50 was found to be 170 µM. Moreover, the Ratio in the data set filed under Rattus norvegicus [5] is 1.5. Also, in the data set on L1210, the T/C is reported as 168%.
Compound `CCCCNC(=O)NO` registered a log partition coefficient (logP) at 72 h in data set [1] of 0.32. In addition, the ID50 in the data set listed under Rattus norvegicus [3] amounted to 750 µM. Also, the Ratio in the data set filed under Rattus norvegicus [5] is 6.8.
Consider `CCNC(=O)NO`, for which the log partition coefficient (logP) at 72 h in data set [1] was -0.76. The T/C in the data set with L1210 was found to be 137%.
